Reference: ChEMBL document CHEMBL4330154, “Di- and heptavalent nicotinic analogues to interfere with α7 nicotinic acetylcholine receptors” (Bioorg Med Chem, 2019)

Key:
Type in all cases: cell-based
[1] = molecular target: T1, Neuronal acetylcholine receptor subunit alpha-7 (Homo sapiens, UniProt P36544); test: Antagonist activity at human alpha7 nAChR expressed in Xenopus laevis oocytes assessed as inhibition of ACh-induced inward current at -60 mV holding potential preincubated for 1 min followed by ACh addition by two-microelectrode voltage clamp assay relative to 2-(2-(2-(2-(4-(5-(1-methylpyrrolidin-2-yl)pyridin-3-yl)-1H-1,2,3-triazol-1-yl)ethoxy)ethoxy)ethoxy)ethanol
[2] = molecular target: T1, Neuronal acetylcholine receptor subunit alpha-7; test: Antagonist activity at human alpha7 nAChR expressed in Xenopus laevis oocytes assessed as inhibition of ACh-induced inward current at -60 mV holding potential preincubated for 1 min followed by ACh addition by two-microelectrode voltage clamp assay
Summary of the method: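 Oocytes expressing human α7 mRNA were clamped at −60 mV on an automated TEVC rig, using electrodes of 50–60 MΩ filled with 1 M KCl/1 M ammonium acetate. The bath was OR2 (88 mM NaCl, 1 mM MgCl₂, 5 mM Hepes, pH 7.6). ACh 100 μM was applied three times with 4 min washes between. Each oocyte then got a 1 min compound preincubation followed by 100 μM ACh plus the same compound concentration. IC50 came from a Hill fit of the fractional current.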

[3] = molecular target: T1, Neuronal acetylcholine receptor subunit alpha-7; test: Antagonist activity at human alpha7 nAChR expressed in Xenopus laevis oocytes assessed as inhibition of ACh-induced inward current at -60 mV holding potential preincubated for 1 min followed by ACh addition by two-microelectrode voltage clamp assay relative to cyclodextrin reference compound
Summary of the method: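 Human α7 mRNA expressed in Xenopus oocytes; automated two-electrode voltage clamp at -60 mV holding, electrodes filled with 1 M KCl/1 M ammonium acetate; OR2 buffer (88 mM NaCl, 1 mM MgCl2, 5 mM Hepes, pH 7.6). Three 100 μM ACh applications spaced by 4 min washes; 1 min compound preincubation, then 100 μM ACh plus compound. IC50 from fit F = 1/[1+([X]/IC50)^nH].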

T1 sequence (P36544 whole entry): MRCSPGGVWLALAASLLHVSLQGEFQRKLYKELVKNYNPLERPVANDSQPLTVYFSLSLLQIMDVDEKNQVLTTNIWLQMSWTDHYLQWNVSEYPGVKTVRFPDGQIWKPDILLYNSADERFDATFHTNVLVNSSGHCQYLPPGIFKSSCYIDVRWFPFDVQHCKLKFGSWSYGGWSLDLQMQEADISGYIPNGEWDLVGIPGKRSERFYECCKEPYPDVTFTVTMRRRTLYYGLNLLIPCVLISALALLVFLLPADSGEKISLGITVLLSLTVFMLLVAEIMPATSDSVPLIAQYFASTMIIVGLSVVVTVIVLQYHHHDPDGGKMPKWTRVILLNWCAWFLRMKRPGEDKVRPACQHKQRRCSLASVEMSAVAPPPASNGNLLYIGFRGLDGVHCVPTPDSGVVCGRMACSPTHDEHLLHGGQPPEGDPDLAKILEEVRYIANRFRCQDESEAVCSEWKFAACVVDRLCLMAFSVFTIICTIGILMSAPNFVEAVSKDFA

Compound | fold change (FC) [1] | IC50 [2] [µM] | inhibition [2] | fold change (FC) [3]
CN1CCCC1c1cncc(-c2cn(CCOCCOCCOCCOCCOCCOCCOCCOCCOCCOCCOCCn3cc(-c4cncc(C5CCCN5C)c4)nn3)nn2)c1 (configuration not stated) | 0.32 | 300 | Dose-dependent effect | –
CN1CCCC1c1cncc(-c2cn(C[C@H]3O[C@@H]4O[C@H]5[C@H](O)[C@@H](O)[C@@H](O[C@H]6[C@H](O)[C@@H](O)[C@@H](O[C@H]7[C@H](O)[C@@H](O)[C@@H](O[C@H]8[C@H](O)[C@@H](O)[C@@H](O[C@H]9[C@H](O)[C@@H](O)[C@@H](O[C@H]%10[C@H](O)[C@@H](O)[C@@H](O[C@H]3[C@H](O)[C@H]4O)O[C@@H]%10Cn3cc(-c4cncc(C%10CCCN%10C)c4)nn3)O[C@@H]9Cn3cc(-c4cncc(C9CCCN9C)c4)nn3)O[C@@H]8Cn3cc(-c4cncc(C8CCCN8C)c4)nn3)O[C@@H]7Cn3cc(-c4cncc(C7CCCN7C)c4)nn3)O[C@@H]6Cn3cc(-c4cncc(C6CCCN6C)c4)nn3)O[C@@H]5Cn3cc(-c4cncc(C5CCCN5C)c4)nn3)nn2)c1 (some centres not stated) | – | 196 | Dose-dependent effect | 0.14
CN1CCCC1c1cncc(-c2cn(CCOCCOCCOCCOCCOCCOCCOCCOCCOCCOCCOCCOCCOCCOCCOCCOCCOCCOCCOCCn3cc(-c4cncc(C5CCCN5C)c4)nn3)nn2)c1 (configuration not stated) | 0.61 | 160 | Dose-dependent effect | –
CN1CCCC1c1cncc(-c2cn(CCOCCOCCOCCO)nn2)c1 (configuration not stated) | – | 195 | Dose-dependent effect | –
CN1CCCC1c1cncc(-c2cn(CCOCCOCCOCCOCCOCCOCCOCCOCCOCCOCCOCCOCCOCCOCCOCCOCCOCCOCCOCCOCCOCCOCCOCCOCCOCCOCCOCCn3cc(-c4cncc(C5CCCN5C)c4)nn3)nn2)c1 (configuration not stated) | 4.6 | 21 | Dose-dependent effect | –
CN1CCCC1c1cncc(-c2cn(CCOCCOCCOCCn3cc(-c4cncc(C5CCCN5C)c4)nn3)nn2)c1 (configuration not stated) | 8.1 | 12 | Dose-dependent effect | –
CN1CCCC1c1cncc(-c2cn(CCOCCOCCOCCOCCOCCOCCOCCn3cc(-c4cncc(C5CCCN5C)c4)nn3)nn2)c1 (configuration not stated) | 0.16 | 611 | Dose-dependent effect | –
CN1CCCC1c1cncc(-c2cn(C[C@H]3O[C@@H]4O[C@H]5[C@H](O)[C@@H](O)[C@@H](O[C@H]6[C@H](O)[C@@H](O)[C@@H](O[C@H]7[C@H](O)[C@@H](O)[C@@H](O[C@H]8[C@H](O)[C@@H](O)[C@@H](O[C@H]9[C@H](O)[C@@H](O)[C@@H](O[C@H]%10[C@H](O)[C@@H](O)[C@@H](O[C@H]3[C@H](O)[C@H]4O)O[C@@H]%10CO)O[C@@H]9CO)O[C@@H]8CO)O[C@@H]7CO)O[C@@H]6CO)O[C@@H]5CO)nn2)c1 (some centres not stated) | – | 56 | Dose-dependent effect | –
